Reference: ChEMBL document CHEMBL2146445, “Discovery of BIIB042, a Potent, Selective, and Orally Bioavailable γ-Secretase Modulator” (ACS Med Chem Lett, 2011)
Activity calls are given as the source filed them. The rule behind the calls is not given here.

How the values were obtained:
[1] = Modulation of gamma-secretase in CHO cells overexpressing APP V717 mutant assessed as reduction in amyloid beta42 level after 17 hrs by ELISA; format: cell-based; conditions: Cricetulus griseus
In short: (§1)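 CHO cells overexpressing APP V717F; Aβ42, Aβ40 and Aβ38 quantified together in each well by multiplex Aβ ELISA. EC50 is the mean of at least two determinations.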

CHO [2] = assay: Modulation of gamma-secretase in CHO cells overexpressing APP V717 mutant assessed as increase in amyloid beta38 level after 17 hrs by ELISA; format: cell-based; conditions: Cricetulus griseus; in short: as §1
CHO [3] = assay: Modulation of gamma-secretase in CHO cells overexpressing APP V717 mutant assessed as effect on amyloid beta40 level after 17 hrs by ELISA; format: cell-based; conditions: Cricetulus griseus; in short: as §1
[4] = Plasma concentration in CF1 mouse at 30 mg/kg, po after 4 hrs; format: ADME, organism-based; design: dose 30 mg/kg, route oral
In short: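 Wild-type (CF-1) mice given compound orally as a solution in ethanol:propylene glycol:10% solutol (1:1:8). Animals sacrificed 4 h post-dose; brain and plasma collected for drug exposure and Aβ levels.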

Mus musculus = assay: Antialzheimer activity in CF1 mouse assessed as reduction in amyloid beta42 level in brain at 30 mg/kg, po after 4 hrs by ELISA; format: functional; design: scale not given: the % may be the effect or the level left
In short: (§2)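 Wild-type CF-1 mice received a single oral dose as a solution in ethanol:propylene glycol:10% solutol (1:1:8). Animals were sacrificed 4 h after dosing. Brain and plasma were collected for drug concentration and Aβ levels. Aβ change was expressed relative to vehicle-treated controls.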

[5] = Drug uptake in CF1 mouse brain at 30 mg/kg, po after 4 hrs; format: ADME, organism-based; design: dose 30 mg/kg, route oral; conditions: read-out: Drug uptake; in short: as §2

Row | Compound | EC50 [1] | concentration at 4 h [4] | concentration at 4 h [5] | Activity (CHO [2]) | Activity (CHO [3]) | Activity (Mus musculus)
1 | CC1CCN(C(c2ccc(F)cc2)c2ccc(CC(=O)O)cc2-c2ccc(C(F)(F)F)cc2)CC1 (centres undefined) | 2900 nM |  |  | Active | inactive | 
2 | CC(C(=O)O)c1ccc(C(c2ccc(F)cc2)N2CC3CCC(C3)C2)c(-c2ccc(C(F)(F)F)cc2)c1 (centres undefined) | 390 nM | 10.7 µM | 3.1 µM | Active | inactive | 25%
3 | CCC(C(=O)O)c1ccc(C(c2ccc(F)cc2)N2CCC(C)CC2)c(-c2ccc(C(F)(F)F)cc2)c1 (centres undefined) | 330 nM | 20.4 µM | 13 µM | Active | inactive | 40%
4 | CC1CCN(C(c2ccc(F)cn2)c2ccc(C(C)C(=O)O)cc2-c2ccc(C(F)(F)F)cc2)CC1 (centres undefined) | 3700 nM |  |  | Active | inactive | 
5 | CC1CCN(C(c2ccc(C(F)(F)F)nc2)c2ccc(C(C)C(=O)O)cc2-c2ccc(C(F)(F)F)cc2)CC1 (centres undefined) | 580 nM | 25.2 µM | 10.9 µM | Active | inactive | 23%
6 | CC1CCN(C(c2ccc(F)cc2)c2ccc(C(C(=O)O)C(C)C)cc2-c2ccc(C(F)(F)F)cc2)CC1 (centres undefined) | 120 nM |  |  | Active | inactive | 
7 | CC(C(=O)O)c1ccc(C(c2ccc(F)cc2)N2CCC3(CC2)CC3)c(-c2ccc(C(F)(F)F)cc2)c1 (centres undefined) | 400 nM |  |  | Active | inactive | 
8 | CC(C(=O)O)c1ccc(C(c2ccc(F)cc2)N2CCCC(C)(C)C2)c(-c2ccc(C(F)(F)F)cc2)c1 (centres undefined) | 170 nM | 5.3 µM | 2.5 µM | Active | inactive | 25%
9 | CC(C(=O)O)c1ccc(C(c2ccc(F)cc2)N2CCN(C)CC2)c(-c2ccc(C(F)(F)F)cc2)c1 (centres undefined) | > 10000 nM |  |  | Active | inactive | 
10 | CC(C(=O)O)c1ccc(C(c2ccc(F)cc2)N2CCC(F)CC2)c(-c2ccc(C(F)(F)F)cc2)c1 (centres undefined) | 2000 nM |  |  | Active | inactive | 
11 | CC(C(=O)O)c1ccc(C(c2ccc(F)cc2)N2CCCC2)c(-c2ccc(C(F)(F)F)cc2)c1 (centres undefined) | 2300 nM |  |  | Active | inactive | 

More lines, in order of falling EC50 [1], values ahead:

Row | EC50 [1] | concentration at 4 h [4] | concentration at 4 h [5] | Compound | Activity (CHO [2]) | Activity (CHO [3]) | Activity (Mus musculus)
12 | 4500 nM |  |  | CC1CCN(C(c2ccc(F)cc2)c2ccc(C(C)C(=O)O)cc2-c2cnc(C(C)(C)C)nc2)CC1 (centres undefined) | Active | inactive | 
13 | 2300 nM |  |  | O=C(O)Cc1ccc(C(c2ccc(F)cc2)N2CCC(C(F)(F)F)CC2)c(-c2ccc(F)cc2)c1 (centres undefined) | Active | inactive | 
14 | 2200 nM |  |  | CC1CCN(C(c2ccc(F)cc2)c2ccc(C3(C(=O)O)CC3)cc2-c2ccc(C(F)(F)F)cc2)CC1 (centres undefined) | Active | inactive | 
15 | 1400 nM |  |  | CC(C(=O)O)c1ccc(C(c2ccc(F)cc2)N2CCCCC2)c(-c2ccc(C(F)(F)F)cc2)c1 (centres undefined) | Active | inactive | 
16 | 390 nM | 27.2 µM | 18.4 µM | CC1CCN(C(c2ccc(F)cc2)c2ccc(C(C)C(=O)O)cc2-c2ccc(C(F)(F)F)cc2)CC1 (racemic) | Active | inactive | 45%
17 | 250 nM |  |  | CCCC(C(=O)O)c1ccc(C(c2ccc(F)cc2)N2CCC(C)CC2)c(-c2ccc(C(F)(F)F)cc2)c1 (centres undefined) | Active | inactive | 
18 | 40 nM |  |  | CC(C)(C)CC(C(=O)O)c1ccc(C(c2ccc(F)cc2)N2CCCCC2)c(-c2ccc(C(F)(F)F)cc2)c1 (centres undefined) | Active | inactive | 
